Values after ≈ are worked out from the molar mass of the structure shown.
What was measured:
Assay type in all cases: functional
[1] = tested on: Streptococcus pneumoniae; test: Antibacterial activity against erythromycin-resistant Streptococcus pneumoniae A22072 expressing mefA gene by broth microdilution method
In short: (§1)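 Broth microdilution per NCCL recommendation, read as minimal inhibitory concentration, run alongside azithromycin and clarithromycin references. Strains: S. pneumoniae B1 (erythromycin-resistant, ermB), A22072 (erythromycin-resistant, mefA), AB11 (erythromycin-resistant, erm and mef); S. aureus ATCC29213 ([…]); S. epidermidis clinical isolate (penicillin-resistant, not characterized).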

[2] = tested on: Bacillus subtilis; test: Antibacterial activity against erythromycin/penicillin-susceptible Bacillus subtilis ATCC 9372 by broth microdilution method
In short: (§2)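 MICs were determined in vitro by broth microdilution following the NCCL-recommended method. Azithromycin and clarithromycin were run alongside as reference antibiotics on the same strain panel.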

[3] = tested on: Streptococcus pneumoniae; test: Antibacterial activity against erythromycin-resistant Streptococcus pneumoniae AB11 expressing ermB/mefA genes by broth microdilution method; in short: as §1
[4] = tested on: Staphylococcus aureus; test: Antibacterial activity against […] Staphylococcus aureus ATCC 29213 by broth microdilution method; in short: as §1
[5] = tested on: Streptococcus pneumoniae; test: Antibacterial activity against erythromycin-resistant Streptococcus pneumoniae B1 expressing ermB gene by broth microdilution method; in short: as §1
[6] = tested on: Streptococcus pyogenes; test: Antibacterial activity against erythromycin-susceptible Streptococcus pyogenes clinical isolate by broth microdilution method; in short: as §2
[7] = tested on: Staphylococcus epidermidis; test: Antibacterial activity against penicillin-resistant Staphylococcus epidermidis clinical isolate by broth microdilution method; in short: as §1
[8] = tested on: Escherichia coli; test: Antibacterial activity against penicillin-susceptible Escherichia coli ATCC 25922 by broth microdilution method; in short: as §2
[9] = tested on: Staphylococcus aureus; test: Antibacterial activity against erythromycin-susceptible Staphylococcus aureus ATCC 25923 by broth microdilution method; in short: as §2
[10] = tested on: Pseudomonas aeruginosa; test: Antibacterial activity against penicillin-susceptible Pseudomonas aeruginosa ATCC 27853 by broth microdilution method; in short: as §2
[11] = tested on: Streptococcus pyogenes; test: Antibacterial activity against erythromycin-resistant Streptococcus pyogenes R1 clinical isolate by broth microdilution method

SMILES | MIC [1] [µg/mL] | MIC [2] [µg/mL] | MIC [3] [µg/mL] | MIC [4] [µg/mL] | MIC [5] [µg/mL] | MIC [6] [µg/mL] | MIC [7] [µg/mL] | MIC [8] [µg/mL] | MIC [9] [µg/mL] | MIC [10] [µg/mL] | MIC [11] [µg/mL]
CC[C@H]1OC(=O)[C@H](C)[C@@H](OC(=O)NCc2ccccc2)[C@H](C)[C@@H](O[C@@H]2O[C@H](C)C[C@H](N(C)C)[C@H]2OC(C)=O)[C@](C)(O)C[C@@H](C)CN(C)[C@H](C)[C@H]2OC(=O)O[C@@]21C | 32 (≈ 40.4 µM) | 64 (≈ 80.8 µM) | 64 (≈ 80.8 µM) | 64 (≈ 80.8 µM) | 128 (≈ 162 µM) | 8 (≈ 10.1 µM) | 64 (≈ 80.8 µM) | 128 (≈ 162 µM) | 64 (≈ 80.8 µM) | 128 (≈ 162 µM) | 128 (≈ 162 µM)
CCCCc1ccc(NC(=O)O[C@H]2[C@H](O[C@@H]3[C@@H](C)[C@H](O)[C@@H](C)C(=O)O[C@H](CC)[C@@]4(C)OC(=O)O[C@@H]4[C@@H](C)N(C)C[C@H](C)C[C@@]3(C)O)O[C@H](C)C[C@@H]2N(C)C)cc1 | 64 (≈ 80.8 µM) | 128 (≈ 162 µM) | 32 (≈ 40.4 µM) | 128 (≈ 162 µM) | 256 (≈ 323 µM) | 8 (≈ 10.1 µM) | 64 (≈ 80.8 µM) | 128 (≈ 162 µM) | 32 (≈ 40.4 µM) | 128 (≈ 162 µM) | 64 (≈ 80.8 µM)
CC[C@H]1OC(=O)[C@H](C)[C@@H](OC(=O)Nc2ccc(F)cc2)[C@H](C)[C@@H](O[C@@H]2O[C@H](C)C[C@H](N(C)C)[C@H]2O)[C@](C)(O)C[C@@H](C)CN(C)[C@H](C)[C@H]2OC(=O)O[C@@]21C | 2 (≈ 2.65 µM) | 16 (≈ 21.2 µM) | 8 (≈ 10.6 µM) | 64 (≈ 84.9 µM) | 32 (≈ 42.4 µM) | 0.25 (≈ 0.332 µM) | 64 (≈ 84.9 µM) | 128 (≈ 170 µM) | 32 (≈ 42.4 µM) | 128 (≈ 170 µM) | 64 (≈ 84.9 µM)
CC[C@H]1OC(=O)[C@H](C)[C@@H](OC(=O)Nc2ccccc2Cl)[C@H](C)[C@@H](O[C@@H]2O[C@H](C)C[C@H](N(C)C)[C@H]2O)[C@](C)(O)C[C@@H](C)CN(C)[C@H](C)[C@H]2OC(=O)O[C@@]21C | 1 (≈ 1.3 µM) | 8 (≈ 10.4 µM) | 4 (≈ 5.19 µM) | 64 (≈ 83.1 µM) | 64 (≈ 83.1 µM) | 0.125 (≈ 0.162 µM) | 64 (≈ 83.1 µM) | 128 (≈ 166 µM) | 8 (≈ 10.4 µM) | 128 (≈ 166 µM) | 128 (≈ 166 µM)
CC[C@H]1OC(=O)[C@H](C)[C@@H](O)[C@H](C)[C@@H](O[C@@H]2O[C@H](C)C[C@H](N(C)C)[C@H]2OC(=O)Nc2cccc(F)c2)[C@](C)(O)C[C@@H](C)CN(C)[C@H](C)[C@H]2OC(=O)O[C@@]21C | 8 (≈ 10.6 µM) | 128 (≈ 170 µM) | 16 (≈ 21.2 µM) | 128 (≈ 170 µM) | 256 (≈ 340 µM) | 1 (≈ 1.33 µM) | 64 (≈ 84.9 µM) | 128 (≈ 170 µM) | 32 (≈ 42.4 µM) | 128 (≈ 170 µM) | 128 (≈ 170 µM)
CC[C@H]1OC(=O)[C@H](C)[C@@H](O)[C@H](C)[C@@H](O[C@@H]2O[C@H](C)C[C@H](N(C)C)[C@H]2OC(=O)Nc2cccc(C)c2)[C@](C)(O)C[C@@H](C)CN(C)[C@H](C)[C@H]2OC(=O)O[C@@]21C | 128 (≈ 171 µM) | 32 (≈ 42.7 µM) | 64 (≈ 85.3 µM) | 128 (≈ 171 µM) | 128 (≈ 171 µM) | 1 (≈ 1.33 µM) | 32 (≈ 42.7 µM) | 64 (≈ 85.3 µM) | 32 (≈ 42.7 µM) | 128 (≈ 171 µM) | 64 (≈ 85.3 µM)
CC[C@H]1OC(=O)[C@H](C)[C@@H](O)[C@H](C)[C@@H](O[C@@H]2O[C@H](C)C[C@H](N(C)C)[C@H]2OC(=O)Nc2ccccc2)[C@](C)(O)C[C@@H](C)CN(C)[C@H](C)[C@H]2OC(=O)O[C@@]21C | 8 (≈ 10.9 µM) | 32 (≈ 43.5 µM) | 8 (≈ 10.9 µM) | 128 (≈ 174 µM) | 128 (≈ 174 µM) | 0.5 (≈ 0.679 µM) | 32 (≈ 43.5 µM) | 64 (≈ 87 µM) | 32 (≈ 43.5 µM) | 32 (≈ 43.5 µM) | 128 (≈ 174 µM)
CC[C@H]1OC(=O)[C@H](C)[C@@H](OC(=O)Nc2ccccc2)[C@H](C)[C@@H](O[C@@H]2O[C@H](C)C[C@H](N(C)C)[C@H]2OC(C)=O)[C@](C)(O)C[C@@H](C)CN(C)[C@H](C)[C@H]2OC(=O)O[C@@]21C | 4 (≈ 5.14 µM) | 32 (≈ 41.1 µM) | 64 (≈ 82.3 µM) | 128 (≈ 165 µM) | 128 (≈ 165 µM) | 0.25 (≈ 0.321 µM) | 16 (≈ 20.6 µM) | 32 (≈ 41.1 µM) | 32 (≈ 41.1 µM) | 64 (≈ 82.3 µM) | 128 (≈ 165 µM)
CCCCCNC(=O)O[C@H]1[C@H](C)[C@@H](O[C@@H]2O[C@H](C)C[C@H](N(C)C)[C@H]2OC(C)=O)[C@](C)(O)C[C@@H](C)CN(C)[C@H](C)[C@H]2OC(=O)O[C@]2(C)[C@@H](CC)OC(=O)[C@@H]1C | 32 (≈ 41.5 µM) | 32 (≈ 41.5 µM) | 128 (≈ 166 µM) | 64 (≈ 82.9 µM) | 64 (≈ 82.9 µM) | 4 (≈ 5.18 µM) | 32 (≈ 41.5 µM) | 128 (≈ 166 µM) | 32 (≈ 41.5 µM) | 128 (≈ 166 µM) | 128 (≈ 166 µM)

From ChEMBL document CHEMBL3994579, “Synthesis and antibacterial activity of novel 3-O-descladinosylazithromycin derivatives” (2017)
